PKD1 kinase inh – inhibitors of human PKD1 kinase; Q15139; PKD1 kinase fluorescence polarization assay; inhibition, % (test concentration not listed); hit rate 0.056% among 200,000; in the data active means inhibition above about 50%
ABCB1 inh – human ABCB1 inhibition, ABCG2 as counter-screen; hit rate 0.067% among 190,000; AID 1326; CCRF-Adr cells, JC-1 efflux, flow cytometry; inhibition, % at 6.6 µM; in the data active means inhibition above about 40%;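 further: higher value means more JC-1 retained so stronger ABCB1 efflux block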
HSV augment – HSV replication enhancement. HSV replication augmentation in cells, fold increase. AID 1956. hit rate 0.005% among 220,000. maximum fold increase; in the data active means maximum fold increase above about 1.5; inconclusive means no clear call, values can overlap the other calls; tested in PC3 cells
PHOSPHO1 inh – inhibitors of human PHOSPHO1 phosphatase | inhibition, % at 13.3 µM | recombinant PHOSPHO1, absorbance phosphatase assay | Q8TCT1 | hit rate 1.1% among 290,000 | AID 1565; in the data active means inhibition above about 60%
Target sequence (Q8TCT1 whole entry, looked up): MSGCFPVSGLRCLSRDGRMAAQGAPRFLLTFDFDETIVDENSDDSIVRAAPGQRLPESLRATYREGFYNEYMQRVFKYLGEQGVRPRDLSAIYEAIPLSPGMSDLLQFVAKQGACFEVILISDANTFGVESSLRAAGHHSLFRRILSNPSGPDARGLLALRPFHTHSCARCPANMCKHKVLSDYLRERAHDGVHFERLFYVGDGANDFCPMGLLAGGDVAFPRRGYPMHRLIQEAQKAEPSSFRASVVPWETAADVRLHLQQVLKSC
p47phox inh – inhibitors of human p47phox binding; p47phox/p22phox peptide binding, fluorescence polarization, 2 h; inhibition, % at 24.7 µM; hit rate 0.53% among 220,000;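 active means inhibition above about 30%, limit read from the data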
ABCG2 block – blocks JC-1 efflux by human ABCG2 transporter. IgMXP3 cells, flow cytometry. inhibition, % at 6.6 µM. Q9UNQ0. hit rate 0.1% among 190,000;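 active means inhibition above 80%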
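Test system: IgMXP3 (ABCG2) plus far-red-tagged CCRF-Adr (ABCB1) cells. Reagent: JC-1 dye as substrate. Timing: 10 min exposure at 25 °C with rotation, no wash. Measured by: flow cytometric JC-1 green MFI at 530 nm. Read-out: percent efflux inhibition, scaled nicardipine 100% to DMSO 0%. Control set: nicardipine and DMSO wells.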
A number is an active result; i = inactive; ? = inconclusive; nt = no result given. Shown are actives, neighbours in structure and some others; about 1.6% of the full set was active somewhere.

SMILES | PKD1 kinase inh | ABCB1 inh | HSV augment | PHOSPHO1 inh | p47phox inh | ABCG2 block
Cc1snc2sc(C(=O)c3ccc(Br)cc3)c(N)c12 | i | i | i | 86 | i | i
CC1CC(C)CN(CCCNC(=O)c2ccc(CNS(=O)(=O)c3ccc(F)cc3)cc2)C1 (stereo not drawn) | nt | nt | nt | 75 | nt | nt
COCCNC(=O)c1cc(-c2ccc3c(c2)OCO3)on1 | i | i | nt | 69 | i | i
O=[N+]([O-])c1ccccc1/C=C/C=N/n1c(-c2ccc(Cl)cc2)n[nH]c1=S | i | i | i | 103.5 | i | i
CCOC(=O)C1=C(C)N(CCCC(=O)O)C(=O)NC1c1cccs1 (stereo not drawn) | nt | nt | i | nt | nt | nt
O=C1c2cccc3cccc(c23)C(=O)N1c1nccs1 | i | i | i | i | i | i
COc1ccc(C2=NS(=O)(=O)N(C)C(C(=O)Nc3ccc(F)cc3F)=C2)cc1 | nt | nt | nt | i | nt | nt
Cc1cc(C)n2nc(SCC(=O)c3ccccc3)nc2n1 | i | i | i | i | i | i
Cc1csc(SCC(=O)c2cc(C)n(Cc3cccs3)c2C)n1 | i | i | i | 91 | i | i
O=C(Cc1ccc(Cl)cc1Cl)Nc1cccc(S(=O)(=O)Nc2ccccc2F)c1 | i | i | i | 73.6 | i | i
Cn1cnnc1SCC(=O)N1CCC(Cc2ccccc2)CC1 | i | i | i | 63.4 | i | i
Clc1ccc(/C=N/Nc2nnc(Cl)c3ccccc23)cc1 | i | i | i | i | i | i
CCOc1ccccc1N1CCN(C(=O)CC(C)(C)C)CC1 | i | i | i | 72.9 | i | i
CCOC(=O)Cc1csc(NC(=O)c2sc3nc4ccc(C)cc4cc3c2N)n1 | i | i | i | i | i | i
Cc1c(Cl)cccc1NC(=S)N1CCCN(Cc2ccc(F)cc2)C1 | i | i | i | i | i | i
O=C(CSCc1ccccc1Br)NNC(=S)NCc1ccco1 | nt | nt | nt | i | nt | nt
Cc1cc(-n2c(C)cc(C(=O)CSc3nnc4sc5ccccc5n34)c2C)no1 | i | i | i | i | i | i
CN1CCN(S(=O)(=O)c2ccc(NC(=O)c3cccs3)cc2)CC1 | i | i | i | i | i | i
CO/N=C/c1ccc(OC)c(Oc2nc(OC)cc(OC)n2)c1 | i | i | i | i | i | i
CCSCc1nnc(SCC(=O)Nc2nccs2)n1CC | i | i | i | 60 | i | i
C=CCNc1nnc(SC2CC(=O)N(c3ccc(OCCC)cc3)C2=O)s1 (stereo not drawn) | i | i | i | 99.8 | i | i
Nc1nc(NCc2ccco2)nc(Nc2ccccc2)c1[N+](=O)[O-] | nt | nt | i | i | 76.2 | nt
Cc1ccc(OCc2ccc(C(=O)Nc3nc4ccccc4n3Cc3ccccc3)o2)c([N+](=O)[O-])c1 | i | i | i | i | 32.0 | i
CC(=O)Nc1ccc(S(=O)(=O)N2CCN(C(=O)c3ncoc3-c3ccccc3C)CC2)cc1 | nt | nt | nt | i | nt | nt
COc1cccc(S(=O)(=O)NCc2ccc(C(=O)N3CCN(c4ccccc4)CC3)cc2)c1 | nt | nt | nt | i | nt | nt
SMILES | PKD1 kinase inh | ABCB1 inh | HSV augment | PHOSPHO1 inh | p47phox inh | ABCG2 block
Oc1c(N=Nc2ccccn2)ccc2ccccc12 | i | i | i | i | 62.4 | i
O=C(CCS(=O)(=O)c1cccs1)N1CCN(c2ccc(F)cc2)CC1 | i | i | i | i | i | i
CCCCCC#CCC#CCC#CCC#CCCCC(=O)O | i | i | i | 79 | i | i
Cc1nc(SCC(=O)Nc2c(C)nn(C)c2C)c2cnn(-c3ccccc3)c2n1 | i | i | i | i | i | i
Cc1nn(C)cc1CN(C)S(=O)(=O)c1cccc([N+](=O)[O-])c1 | i | i | i | i | i | i
Nc1nc(Nc2ccccc2)nc(NCc2ccco2)c1[N+](=O)[O-] | i | i | i | i | i | i
O=C(O)C1Nc2c(C(=O)N3CCOCC3)cccc2C2C=CCC12 (stereo not drawn) | i | i | i | 62.7 | i | i
COc1ccc2c(c1[N+](=O)[O-])CCC/C2=N/OC(=O)c1cccc2ccccc12 | i | i | i | 78 | i | i
Cc1snc(SCC(=O)c2ccc(F)cc2)c1C#N | i | i | nt | i | i | i
Cc1nc(SCC(=O)c2ccc(F)cc2)n[nH]1 | i | i | i | 94.8 | i | i
N#Cc1ccccc1NC(=O)COC(=O)/C=C/c1cn(-c2ccccc2)nc1-c1ccc(Cl)cc1 | i | i | i | 60 | i | i
Cc1cc(C)c2c(c1)NC(C(=O)O)C1CC=CC21 (stereo not drawn) | nt | nt | nt | i | nt | nt
CCN(CC)c1ccc(NC(=O)c2ccccc2Br)cc1S(=O)(=O)Nc1ccccc1OC | i | i | i | i | i | i

Screens as filed in PubChem BioAssay.
